Data on 13 molecules can be found in ChEMBL document CHEMBL2417455, “Design, synthesis and biological evaluation of new aryl thiosemicarbazone as antichagasic candidates” (Eur J Med Chem, 2013).

Data set [1] addresses Cruzipain (Trypanosoma cruzi) (UniProt P25779). Kind of data set: Inhibition of Trypanosoma cruzi cruzain expressed in Escherichia coli DH5-alpha using Bz-Phe-Arg-AMC as substrate at 10 uM preincubated for 5 mins followed by substrate addition measured for 5 mins by spectrofluorimetric analysis relative to control. Summed up:
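Recombinant cruzain at 0.23 nM in pH 6.5 buffer (50 mM Na2PO4, 2.5 mM EDTA), preincubated 5 min with or without inhibitor at a single 10 µM concentration. Bz-Phe-Arg-AMC was then added (stock 170 µM). Fluorescence was read at ex 380/em 460 nm, 37 °C, under magnetic stirring, for 5 min. Triplicate measurements.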

The subject of data set [2] is Trypanosoma cruzi. Nature of the data set: Trypanocidal activity against epimastigote stage of Trypanosoma cruzi Y after 72 hrs by MTT assay. The class given is functional, organism-based. The essentials:
(§1)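 Log-phase (7-day) Y-strain epimastigotes at 10⁷/mL in LIT medium with 10% fetal calf serum were exposed to DMSO-dissolved compound at 100, 50, 25, 10, 5, 2.5 and 1 µg/mL for 72 h at 28 °C. MTT-PMS was added for 75 min in the dark, then 10% SDS for 30 min. OD was read at 595 nm and percent death determined. IC50 by linear regression of OD. Triplicates, Probit analysis.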
For orientation: Tetrazolium dyes change colour on reduction, which living cells bring about.

The test system of data set [3] is Mus musculus. Nature of the data set: Mutagenicity in Swiss albino mouse at 250 mg/kg after 30 hrs by micronucleus test. It counts as toxicity, organism-based. The arrangement: dose 250 mg/kg. To be noted: in vivo. The essentials: (§2)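 Swiss albino mice (~30 g) were dosed by gavage at 50, 100 or 250 mg/kg bwt. Negative control received 1% CMC/0.2% Tween 40 aqueous solution by gavage; a water-only group set basal frequency. Tail blood was taken 30 h after treatment onto acridine orange slides and held ≥24 h at -20 °C in the dark. Micronuclei were counted per 1,000 reticulocytes per animal by fluorescence microscopy. Values are arithmetic means compared by one-way ANOVA/Tukey (P < 0.05).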

Data set [4] concerns Mus musculus. Nature of the data set: Mutagenicity in Swiss albino mouse at 100 mg/kg after 30 hrs by micronucleus test. The note with it: in vivo. The arrangement: dose 100 mg/kg. It counts as toxicity, organism-based. Summed up: as §2
Data set [5] has as its system Trypanosoma cruzi. Kind of data set: Trypanocidal activity against epimastigote stage of Trypanosoma cruzi Y at 50 ug/mL after 72 hrs by MTT assay relative to control. It counts as functional. Summed up: as §1
Data set [6] relates to Trypanosoma cruzi. Nature of the data set: Trypanocidal activity against epimastigote stage of Trypanosoma cruzi Y at 5 ug/mL after 72 hrs by MTT assay relative to control. It counts as functional. The essentials: as §1
Data set [7] has as its system Trypanosoma cruzi. Kind of data set: Potency index, ratio of benznidazole IC50 to compound IC50 for epimastigote stage of Trypanosoma cruzi Y. It counts as functional.
Where [8] appears, read: Trypanosoma cruzi, Y, 72 h, read-out: IC50.

Active and inactive are the calls of the source. The rule behind the calls is not given here. Bounds are passed on as bounds.

Sequence of Cruzipain (Trypanosoma cruzi) (P25779 123-467 limits assumed): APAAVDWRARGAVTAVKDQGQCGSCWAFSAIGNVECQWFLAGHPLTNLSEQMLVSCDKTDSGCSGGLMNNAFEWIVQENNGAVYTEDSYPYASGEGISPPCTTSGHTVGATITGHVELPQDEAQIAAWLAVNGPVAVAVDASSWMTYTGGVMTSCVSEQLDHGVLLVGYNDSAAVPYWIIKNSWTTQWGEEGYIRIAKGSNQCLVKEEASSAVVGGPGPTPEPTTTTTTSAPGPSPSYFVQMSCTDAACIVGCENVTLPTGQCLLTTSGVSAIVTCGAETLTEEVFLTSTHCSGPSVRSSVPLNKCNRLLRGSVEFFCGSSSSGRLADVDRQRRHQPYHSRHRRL

One may read the inhibition as the percentage by which the read-out fell short of the control. Usually IC50 stands for the midpoint of a concentration-inhibition curve. With `C/C(=N\NC(N)=S)c1cccc(N)c1`, the inhibition result in data set [1] was “inactive”. The half-inhibitory concentration (IC50) in the data set with Trypanosoma cruzi [2] (setting [8]) is > 480 µM.
In data set [1], `NC(=S)N/N=C(\CNC(=O)CCC(=O)O)c1ccc([N+](=O)[O-])cc1` had an inhibition of 50%. The Activity result in the data set with Mus musculus [3] and in the data set with Mus musculus [4] was “Non-toxic” each time. For the same molecule, the IC50 in the data set on Trypanosoma cruzi [2] (setting [8]) amounted to 12 µM.
In the case of `O=C(Cn1ccnc1[N+](=O)[O-])NCc1ccccc1` [BENZNIDAZOLE], the Activity result in the data set on Mus musculus [4] was “Toxic”. In the data set with Trypanosoma cruzi [2] (setting [8]), the IC50 came to 34.6 µM.
In the case of `C/C(=N\NC(N)=S)c1ccc(N)c([N+](=O)[O-])c1`, the inhibition in data set [1] was 55%. In the data set with Trypanosoma cruzi [2], the IC50 entry is on record as “Not Active”.
Regarding `C/C(=N\NC(N)=S)c1ccc([N+](=O)[O-])c(N)c1`, in data set [1], the inhibition is 65%. For the same molecule, the IC50 in the data set with Trypanosoma cruzi [2] (setting [8]) was determined as 239 µM.
The corresponding values for `NC/C(=N\NC(N)=S)c1ccccc1` are “inactive” and > 409 µM.
On to `NC/C(=N\NC(N)=S)c1cccc([N+](=O)[O-])c1`, for which the inhibition entry in data set [1] was “inactive”. For the same molecule, in the data set on Trypanosoma cruzi [5], the inhibition at 50 µg/mL was 3%. The IC50 with Trypanosoma cruzi [2] (setting [8]) was > 299 µM.
As to `C/C(=N\NC(N)=S)c1cccc([N+](=O)[O-])c1`, the inhibition in data set [1] is 5%. Besides, in the data set on Trypanosoma cruzi [6], the inhibition at 5 µg/mL was determined as 3%. For the same molecule, the IC50 with Trypanosoma cruzi [2] (setting [8]) was > 420 µM.
Consider `C/C(=N\N=C(/N)S)c1ccccc1` [PHENYL(METHYL)THIOSEMICARBAZONE], for which, in data set [1], the inhibition entry was “inactive”. The concentration for half-maximal inhibition (IC50) in the data set with Trypanosoma cruzi [2] (setting [8]) amounted to 195 µM.
On to `Br.NC/C(=N\NC(N)=S)c1ccc([N+](=O)[O-])cc1`, for which the inhibition in data set [1] was 20%. Further, the Activity result in the data set with Mus musculus [3] and in the data set with Mus musculus [4] was “Non-toxic” in each case. In addition, the “Ratio IC50” value with Trypanosoma cruzi [7] came to 5. In the data set with Trypanosoma cruzi [2] (setting [8]), the IC50 came to 6.3 µM.
Regarding `C/C(=N\NC(N)=S)c1ccc(N)cc1`, the inhibition in data set [1] was determined as 25%. In the data set with Trypanosoma cruzi [2] (setting [8]), the IC50 is > 480 µM.
As to `NC(=S)N/N=C(\CO)c1ccc([N+](=O)[O-])cc1`, the inhibition in data set [1] is 10%. In addition, the Activity result in the data set on Mus musculus [3] and in the data set on Mus musculus [4] was “Non-toxic” throughout. In addition, the IC50 with Trypanosoma cruzi [2] (setting [8]) was 37.7 µM.
`NC(=S)N/N=C(\COC(=O)CCC(=O)O)c1ccc([N+](=O)[O-])cc1` had an inhibition in data set [1] of 10%. Besides, the IC50 in the data set on Trypanosoma cruzi [2] (setting [8]) is 116 µM.
